S100A4 MyoIIA: inhibitors of S100A4-myosin IIA peptide binding, primary screen, biochemical, fluorescence polarization, TAMRA-MyoIIA peptide; Protein S100-A4 (Homo sapiens), P26447; 360,000 tested, 0.14% active; inhibition, % at 10.7 µM;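 active = mean inhibition of at least 70% across replicates, with every replicate also reaching that level; inconclusive = mean inhibition reaches 70% but some replicates fall short; inactive = mean inhibition below 70%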
Target sequence (P26447 whole entry, looked up): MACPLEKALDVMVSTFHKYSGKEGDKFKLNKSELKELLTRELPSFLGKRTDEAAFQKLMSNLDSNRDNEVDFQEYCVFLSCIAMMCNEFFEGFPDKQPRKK
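Test system: S100A4 monomer protein; Medium: HEPES pH 7.2 with CaCl2, KCl, NaCl, DTT, Triton; Probe or stimulus: TAMRA-labelled myosin IIA heavy-chain peptide probe, 5 nM; Doses: one dose per compound; Times: polarization read 5 min after assay mix addition, stable 5–60 min; Benchmarks: neutral control DMSO, positive control TFP.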
ERAP1 inh: human ERAP1 aminopeptidase inhibitors, primary screen, biochemical, single point, plate reader. 340,000 tested, 0.15% active. inhibition, % at 10.7 µM. recombinant ERAP1, Leu-AMC fluorescence, 60 min. AID 652197, 2013;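 active = mean replicate inhibition of at least 30%, or all replicates individually reaching that 30% level; inactive = mean below 30% and not every replicate reaching it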
SIRT5 inh: SIRT5 desuccinylase inhibitors, primary screen, biochemical, fluorescence imaging, single point, set 5; Purified SirT5, succinyl-peptide AMC, trypsin-coupled fluorescence; inhibition, % at 15 µM; 330,000 tested, 1.1% active; AID 652115, 2013; in the data active = inhibition above about 15%; inconclusive = no clear call, values can overlap the other calls
Target sequence (Q9NXA8 whole entry, looked up): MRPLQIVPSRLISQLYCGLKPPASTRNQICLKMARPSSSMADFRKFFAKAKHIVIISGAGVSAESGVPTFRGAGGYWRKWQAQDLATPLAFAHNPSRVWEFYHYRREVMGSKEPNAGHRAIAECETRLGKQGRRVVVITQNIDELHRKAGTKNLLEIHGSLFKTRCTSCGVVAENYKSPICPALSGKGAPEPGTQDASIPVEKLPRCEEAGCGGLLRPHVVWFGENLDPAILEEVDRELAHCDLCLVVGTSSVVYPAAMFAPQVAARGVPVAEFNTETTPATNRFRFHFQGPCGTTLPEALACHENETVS
CAL PDZ FP-1: untagged CAL PDZ binding inhibitors, primary screen, biochemical, fluorescence polarization, HTS | Golgi-associated PDZ and coiled-coil motif-containing protein (Homo sapiens), Q9HD26 | 300,000 tested, 0.92% active | inhibition, % at 24.9 µM | purified CAL PDZ, TMR-peptide fluorescence polarization, 1 h;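 active = mean inhibition of at least 30% with at least half of replicates also reaching 30%; inconclusive = no clear call, values can overlap the other calls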
CAL PDZ FP-2: CAL PDZ peptide-binding inhibitors, primary screen, biochemical, fluorescence polarization, Cer-tagged CAL PDZ, HTS; Golgi-associated PDZ and coiled-coil motif-containing protein (Homo sapiens), Q9HD26; purified CAL PDZ, TMR-peptide fluorescence polarization, 1 h; inhibition, % at 20 µM; 330,000 tested, 0.02% active; AID 504414, 2011;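 active = highest replicate inhibition of at least 40%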
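Test system: tagged CAL PDZ domain / Buffer or medium: sodium phosphate/NaCl buffer pH 7.4 with TCEP, IgG, Thesit / Reagent: TMR-labelled reporter peptide T*-PRC34 bound in PDZ groove / Compound dosing: single point, 20 µM / Schedule: 1 h incubation at room temperature before polarization reading / Technique: fluorescence polarization (mP) / Benchmarks: unlabelled peptide, DMSO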
DENV2 CPE rescue: inhibitors of DENV2 cytopathic effect, primary screen, cell-based, plate reader, single concentration; CPE inhibition, % at 9.99 µM; DENV2-infected cells, cytopathic effect rescue; 350,000 tested, 1.7% active; in the data active = CPE inhibition above about 20%, passing the limit was not always enough; inconclusive = no clear call, values can overlap the other calls; tested in BHK-21 cells
Each line names hits and unclear results; the compound was inactive in the other large screens. In the library only some 2.9% were active in any assay of this set; here they are far more common.

O=C(O)CSC(C(=O)Nc1ccc(Br)cc1)c1ccc(Cl)cc1 (centres undefined)	CAL PDZ FP-1 135
COc1ccc(C(=O)N2CCCC(CCC(=O)NCc3ccc(F)c(F)c3)C2)o1 (centres undefined)	CAL PDZ FP-1 50.5
O=C(O)c1ccc(N/N=C/C2=C(N3CCOCC3)C(=C\c3ccccc3)/CC2)cc1	SIRT5 inh 19
CN1CCN(CC(=O)Nc2ccc(S(=O)(=O)N(C)C)cc2)CC1	none
C[C@H]1CN([C@@H](C)CO)C(=O)c2cc(-c3cccc(F)c3)cnc2O[C@H]1CN(C)C	none (no result: CAL PDZ FP-1, CAL PDZ FP-2)
CC1=C(C(=O)OCC2CCCO2)C(c2ccncc2)C2=C(CC(C)(C)CC2=O)N1 (centres undefined)	CAL PDZ FP-1 40 (no result: S100A4 MyoIIA, ERAP1 inh, SIRT5 inh, CAL PDZ FP-2, DENV2 CPE rescue)
C[C@H](NC(=O)C[C@@H]1CC[C@@H]2[C@H](COC[C@H](O)CN2C(=O)Nc2cccc(F)c2)O1)c1ccccc1	none (no result: CAL PDZ FP-1, CAL PDZ FP-2)
Cc1nn2c(-c3ccc(F)cc3)ccnc2c1Cl	CAL PDZ FP-1 61
CCOC(=O)N(C)C[C@H]1OCc2cnnn2CCCC(=O)N([C@H](C)CO)C[C@H]1C	none (no result: CAL PDZ FP-1, CAL PDZ FP-2)
CO[C@@H]1CN(C)C(=O)c2cc(NC(=O)C3CCCC3)ccc2OC[C@H](C)N(C(=O)CC2CC2)C[C@@H]1C	none (no result: CAL PDZ FP-1, CAL PDZ FP-2)
O=C(C[C@@H]1CC[C@@H]2[C@H](COC[C@H](O)CN2C(=O)c2ccc(F)cc2)O1)Nc1ccc(-c2ccccc2)cc1	none (no result: CAL PDZ FP-1, CAL PDZ FP-2)
O=C([C@H]1O[C@@H](n2ccc(=O)[nH]c2=O)[C@H](O)[C@@H]1O)N1CCN(c2ccc(Cl)cn2)CC1	DENV2 CPE rescue 44.5 (no result: CAL PDZ FP-1, CAL PDZ FP-2)
CC(NS(=O)(=O)c1ccc2[nH]c(=O)c(=O)[nH]c2c1)C(=O)O (centres undefined)	SIRT5 inh 25
Cc1ccc([C@@H]2CC=C(C(=O)O)[C@H](c3ccccc3)N2S(=O)(=O)c2ccc(C)cc2)cc1	CAL PDZ FP-1 50, DENV2 CPE rescue inconclusive (no result: SIRT5 inh)
Cc1ccc(S(=O)(=O)N2CCCOC2CNC(=O)C(=O)NCc2ccc3c(c2)OCO3)cc1 (centres undefined)	none
O=C1O[C@@H](c2ccccc2)[C@@H](c2ccccc2)N2[C@@H](c3ccc(O)cc3)[C@]3(C(=O)Nc4ccc(C#CC5=CCCCC5)cc43)[C@@H](C(=O)O)[C@H]12	none (no result: CAL PDZ FP-1, CAL PDZ FP-2)
CC(C(=O)NC(N)=O)N1C(=O)NC(c2ccccc2)(c2ccccc2)C1=O (centres undefined)	SIRT5 inh 19
COCC(=O)N1[C@@H](C#N)[C@@H](c2ccc(C3=CCCC3)cc2)[C@@H]1CO	none (no result: CAL PDZ FP-1, CAL PDZ FP-2)
C[C@H](NC(=O)c1ncn(Cc2ccccc2)c1C(=O)N[C@@H](C)c1ccccc1)c1ccccc1	DENV2 CPE rescue 75 (no result: SIRT5 inh)
CCCC#Cc1cnc2c(c1)C(=O)N([C@@H](C)CO)C[C@H](C)[C@H](CN(C)S(C)(=O)=O)O2	none (no result: CAL PDZ FP-1, CAL PDZ FP-2)
Cc1ccc(-n2ncc3c2CCCC3NC(=O)c2ccoc2)cc1C (centres undefined)	none
CN1CCN(C(=S)Nc2ccc(Cl)c(Cl)c2)CC1	DENV2 CPE rescue 78 (no result: SIRT5 inh)
Cc1ccc(C)c(NC(=O)CN2C(=O)C3CC=CCC3C2=O)c1 (centres undefined)	DENV2 CPE rescue 45 (no result: CAL PDZ FP-1, CAL PDZ FP-2)
COCC(=O)N1[C@@H](C#N)[C@@H](c2ccc(C3=CCCCC3)cc2)[C@@H]1CO	DENV2 CPE rescue 24.1 (no result: CAL PDZ FP-1, CAL PDZ FP-2)
Cc1nonc1CN(C)C(=O)c1cc(COc2ccc(F)cc2Cl)on1	none
Cc1ccc(S(=O)(=O)N2[C@@H](c3ccc(C(C)(C)C)cc3)C(C(=O)O)=CC[C@H]2c2ccc(Cl)c(Cl)c2)cc1	SIRT5 inh 16 (no result: ERAP1 inh)
C[C@@H]1CN([C@H](C)CO)C(=O)c2cccc(NC(=O)Nc3ccc(C(F)(F)F)cc3)c2O[C@H]1CN(C)C(=O)Nc1cccc2ccccc12	SIRT5 inh 27 (no result: CAL PDZ FP-1, CAL PDZ FP-2)
COc1ccc2c(c1)[C@H]1[C@H](CO2)[C@H](c2ccccc2)[C@]2(C)C(=O)Nc3ccc(Cl)cc3C(=O)N12	DENV2 CPE rescue 33 (no result: SIRT5 inh)

Assay outcomes from PubChem BioAssay.
